Laboratory results from ChEMBL document CHEMBL1125621, “Muscarinic receptor binding and activation of second messengers by substituted N-methyl-N-[4-(1-azacycloalkyl)-2-butynyl]acetamides” (1991).
Active and inactive are the calls of the source.

Assays:
A9 [1] = assay: Increase in phosphoinositide (PI) metabolism in A9L-m1 cells at 100 uM.; assay type: functional, Mus musculus
[2] = molecular target: Muscarinic acetylcholine receptor M3 (Mus musculus) (UniProt Q9ERZ3); assay: Increase in phosphoinositide (PI) metabolism in A9L-cholinergic receptor, muscarinic 3 expressing cells was measured at 100 uMolar; assay type: functional; conditions: 100 uM
Chain of Muscarinic acetylcholine receptor M3 (Mus musculus) (Q9ERZ3 whole entry): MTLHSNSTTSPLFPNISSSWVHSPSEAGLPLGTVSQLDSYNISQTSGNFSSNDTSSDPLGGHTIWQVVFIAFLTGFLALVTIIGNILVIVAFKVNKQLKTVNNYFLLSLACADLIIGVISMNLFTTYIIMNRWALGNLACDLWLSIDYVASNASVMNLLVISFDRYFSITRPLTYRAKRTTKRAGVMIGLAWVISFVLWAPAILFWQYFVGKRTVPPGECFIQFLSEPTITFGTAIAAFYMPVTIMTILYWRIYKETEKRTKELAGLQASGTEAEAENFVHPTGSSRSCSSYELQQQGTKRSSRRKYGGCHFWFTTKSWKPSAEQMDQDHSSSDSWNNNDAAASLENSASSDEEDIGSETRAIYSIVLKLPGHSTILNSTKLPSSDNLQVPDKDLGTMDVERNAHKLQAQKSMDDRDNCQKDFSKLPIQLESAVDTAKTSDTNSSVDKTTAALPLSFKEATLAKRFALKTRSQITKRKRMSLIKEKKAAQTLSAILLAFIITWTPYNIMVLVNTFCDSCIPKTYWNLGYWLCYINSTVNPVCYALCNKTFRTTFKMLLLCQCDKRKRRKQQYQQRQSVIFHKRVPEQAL
How it was run: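 A9L fibroblasts transfected with m3 receptor, grown in DMEM with 10% newborn calf serum. Labeled overnight with [3H]myo-inositol, preincubated 5 min at 37 °C in 10 mM LiCl DMEM-Hepes. Compound at 100 μM final, 30 min at 37 °C. Labeled inositol phosphates extracted by ion exchange. Result expressed as percent of the oxotremorine-M response, duplicate determinations.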

[3] = molecular target: T1, Muscarinic acetylcholine receptor (Rattus norvegicus) (UniProt P08482+P08483+P08485+P08911+P10980); assay: Evaluated for displacement of [3H]oxotremorine-M binding ([3H]OXO-M) at muscarinic acetylcholine receptor in rat forebrain membranes; assay type: cell membranes; set-up: concentration or dose not given beside the values; conditions: Membrane
How it was run: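 Sprague-Dawley rat forebrain membranes. Incubated with 2.7 nM [3H]Oxo-M in 50 mM NaPO4, 2 mM MgCl2, pH 7.4, 20 min at 37 °C. Filtered on glass fiber presoaked in 0.05% polyethylenimine. Nonspecific binding defined with 1 μM atropine. Single concentration 1 μM, triplicate, averaged over two to five trials. Read-out is percent displacement of specific binding.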

[4] = molecular target: T1, Muscarinic acetylcholine receptor (Rattus norvegicus); assay: Displacement of [3H]N-methylscopolamine ([3H]NMS) binding at muscarinic acetylcholine receptor in rat cerebral cortical membranes; assay type: cell membranes; set-up: concentration or dose not given beside the values; conditions: Membrane
How it was run: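 Rat (Sprague-Dawley, either sex, 200 g) forebrain membranes, homogenized and washed in 50 mM sodium phosphate pH 7.4. 200-300 μg membrane incubated with 0.5 nM [3H]NMS plus compound (single concentration, 100 μM) in phosphate-buffered saline, 60 min at 37 °C. Filtered on glass fiber, scintillation counted. Nonspecific binding defined with 1 μM atropine. Triplicate. Reported as percent displacement.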

[5] = The percent inhibition of cyclic AMP(cAMP) formation in NG108-15 cells at 100 uM.; conditions: Mus musculus
[6] = The percent inhibition of cyclic AMP(cAMP) formation in NG108-15 cells expressed in m40AChR was measured; i=inactive (< 2%); conditions: Mus musculus
A9 [7] = assay: The increase in phosphoinositide (PI) metabolism in A9L-m1 cells was measured at 100 uM; i = inactive; assay type: functional, cell-based; conditions: Mus musculus
How it was run: (§1)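 A9L fibroblasts transfected with m1 or m3 receptor, grown in DMEM with 10% newborn calf serum. Labeled overnight with [³H]myo-inositol, preincubated 5 min at 37 °C in 10 mM LiCl in DMEM-Hepes, then exposed to compound at 100 μM final for 30 min. Inositol phosphates extracted by ion exchange. Result expressed as percent of Oxo-M response; duplicate determinations.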

A9 [8] = assay: The increase in phosphoinositide (PI) metabolism in A9L-m3 cells was measured at 100 uM; i = inactive; assay type: functional, cell-based; conditions: Mus musculus; how it was run: as §1
[9] = molecular target: T1, Muscarinic acetylcholine receptor (Rattus norvegicus); assay: Compound was evaluated for displacement of [3H]N-methylscopolamine ([3H]NMS) binding at muscarinic acetylcholine receptor in rat cerebral cortical membranes; assay type: cell membranes; conditions: Membrane
How it was run: (§2)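 Rat cerebral cortical membranes, 200-300 μg per tube, incubated with 0.5 nM [³H]NMS and test compound at a single concentration of 100 μM in phosphate-buffered saline, 60 min at 37 °C. Glass fiber filtration and scintillation counting. Nonspecific binding taken with 1 μM atropine and subtracted. Triplicates; result given as percent displacement of specific binding.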

[10] = molecular target: T1, Muscarinic acetylcholine receptor (Rattus norvegicus); assay: Compound was evaluated for displacement of [3H]oxotremorine-M binding ([3H]OXO-M) at muscarinic acetylcholine receptor in rat forebrain membranes; assay type: cell membranes; conditions: Membrane
How it was run: (§3)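 Forebrain membranes from Sprague-Dawley rats, prepared in 50 mM sodium phosphate pH 7.4. Incubated with 2.7 nM [³H]Oxo-M and test compound at a single concentration of 1 μM in 50 mM NaPO₄, 2 mM MgCl₂, pH 7.4, 20 min at 37 °C. Filters presoaked in polyethylenimine; nonspecific binding with 1 μM atropine. Percent displacement, mean of two to five trials.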

[11] = molecular target: T1, Muscarinic acetylcholine receptor (Rattus norvegicus); assay: compound was evaluated for displacement of [3H]N-methylscopolamine ([3H]NMS) binding at muscarinic acetylcholine receptor in rat cerebral cortical membranes; i = inactive (< 1%); assay type: cell membranes; conditions: Membrane; how it was run: as §2
[12] = molecular target: T1, Muscarinic acetylcholine receptor (Rattus norvegicus); assay: compound was evaluated for displacement of [3H]oxotremorine-M binding ([3H]OXO-M) at muscarinic acetylcholine receptor in rat forebrain membranes; i = inactive (< 1%); assay type: cell membranes; conditions: Membrane; how it was run: as §3

Compound	PI turnover (A9 [1])	PI turnover [2]	Displacement [3]	Displacement [4]	inhibition [5]	inhibition [6]	PI turnover (A9 [7])	PI turnover (A9 [8])	Displacement [9]	Displacement [10]	Displacement [11]	Displacement [12]
CC(=O)N(C)CC#CCN1CCC(CO)CC1.O=C(O)C(=O)O	8.8	16	14.7%	10.2%	4.8%	–	–	–	–	–	–	–
CCOC(=O)C1CCCCN1CC#CCN(C)C(C)=O.O=C(O)C(=O)O (centres undefined)	12.8	15.2	24.9%	5.8%	44.1%	–	–	–	–	–	–	–
COC[C@@H]1CCCN1CC#CCN(C)C(C)=O.O=C(O)C(=O)O	6.2	5.5	–	52%	15.4%	–	–	–	–	–	–	–
CC(=O)N(C)CC#CCN1CCC[C@@H]1CO.O=C(O)C(=O)O	2.6	4.8	39.7%	56.2%	–	inactive	–	–	–	–	–	–
CC(=O)N(C)CC#CCN1CCC[C@H]1CO.O=C(O)C(=O)O	5.1	4.7	25%	33.1%	–	inactive	–	–	–	–	–	–
C[N+](C)(C)CCOC(N)=O	–	86.1	–	–	–	–	–	–	–	–	–	–
CC(=O)N(C)CC#CCN1CCN(CCO)CC1	–	–	22.3%	9.3%	–	inactive	inactive	inactive	–	–	–	–
CC(=O)N(C)CC#CCN1CCC(CCO)CC1.O=C(O)C(=O)O	3.3	–	11%	16.3%	–	inactive	–	–	–	–	–	–
CC(=O)N(C)CC#CCN1CCC[C@@H]1CF.O=C(O)C(=O)O	7.2	10.4	61.5%	67.2%	38.6%	–	–	–	–	–	–	–
CCOC(=O)C1CCN(CC#CCN(C)C(C)=O)CC1.O=C(O)C(=O)O	3.3	8.8	32.1%	47.5%	–	inactive	–	–	–	–	–	–
CC(=O)N(C)CC#CCN1CCC(O)C1.O=C(O)C(=O)O (centres undefined)	17.1	7.4	39.9%	21.5%	22.5%	–	–	–	–	–	–	–
CC(=O)N(C)CC#CCN1CCC(OS(C)(=O)=O)C1.O=C(O)C(=O)O (centres undefined)	10.4	17.2	25.2%	20.2%	38.5%	–	–	–	–	–	–	–
CC(=O)N(C)CC#CCN1CCCCC1	–	5.6	68.9%	83.4%	–	inactive	inactive	–	–	–	–	–
CC(=O)N(C)CC#CCN1CCC(O)CC1	–	2.6	9.2%	3.8%	–	–	inactive	–	–	–	–	–
CC(=O)N(C)CC#CCN1CCC1.O=C(O)C(=O)O	61.3	59.8	94%	38%	95.7%	–	–	–	–	–	–	–
CC(=O)N(C)CC#CCN1CCCCC1CO.O=C(O)C(=O)O (centres undefined)	7.3	12.5	20.4%	31.2%	–	inactive	–	–	–	–	–	–
CC(=O)N(C)CC#CCN1CCCC1	52.5	41.6	94.7%	89.4%	100%	–	–	–	–	–	–	–
CC(=O)N(C)CC#CCN1CCCC(O)C1 (centres undefined)	–	4.9	9.1%	21.7%	3.4%	–	inactive	–	–	–	–	–
CC(=O)N(C)CC#CCN1CCC(F)C1.O=C(O)C(=O)O (centres undefined)	11.3	7.9	38.1%	29%	8.9%	–	–	–	–	–	–	–
CC(=O)OC[C@H]1CCCN1CC#CCN(C)C(C)=O	–	2.6	–	–	–	inactive	inactive	–	61.6%	42.1%	–	–
CC(=O)N(C)CC#CCN1CCC(OC(=O)c2ccccc2)C1.O=C(O)C(=O)O (centres undefined)	1.4	4	39.1%	57.4%	–	inactive	–	–	–	–	–	–
CC(=O)N(C)CC#CCN1CCNCC1.O=C(O)C(=O)O	18.2	12	33.8%	51.2%	16.8%	–	–	–	–	–	–	–
O=C1CCCN1CC#CCN1CCCC1	–	35.6	–	–	–	–	–	–	–	–	–	–
CC(=O)N(C)CC#CCN1CCC(OS(=O)(=O)c2ccc(C)cc2)C1.O=C(O)C(=O)O (centres undefined)	23.1	23.1	64.8%	51.6%	83.6%	–	–	–	–	–	–	–
CC(=O)N(C)CC#CCN1CCC(F)CC1	–	–	–	18.8%	–	–	–	–	–	–	–	–
CC(=O)N(C)CC#CCN1CCC(C(=O)O)CC1	–	5.2	26.8%	–	17.5%	–	inactive	–	–	–	inactive	–
CC(=O)N(C)CC#CCN1CCCC(CO)C1 (centres undefined)	–	2.8	22.4%	45%	–	–	inactive	–	–	–	–	–
CC(=O)N(C)CC#CCN1CCN(C(C)=O)CC1.O=C(O)C(=O)O	1	3.1	–	59.2%	–	inactive	–	–	–	–	–	inactive
CCOC(=O)C1CCCN(CC#CCN(C)C(C)=O)C1.O=C(O)C(=O)O (centres undefined)	6.6	12.9	31.2%	39.8%	23.6%	–	–	–	–	–	–	–
